Experimental data as given in ChEMBL document CHEMBL4513216, “Probing the Open Global Health Chemical Diversity Library for Multistage-Active Starting Points for Next-Generation Antimalarials” (ACS Infect Dis, 2020).

Assay: Toxicity liver stage against HepG2, at 10uM
Format: cell-based
Design: test concentration 10 uM, cell line HepG2-A16-CD81EGFP
Conditions: human, HepG2-A16-CD81EGFP cells; read-out: INHIBITION
In short: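 Uninfected HepG2-A16-CD81EGFP cells, 3 × 10^3 per well, 1536-well, plated on prespotted compound at 10 μM final, parasite-free screening media added to match infected plates; puromycin 10 μM positive, DMSO 0.5% negative; run in parallel with 48 h PbLuc assay at 37 °C, 5% CO2; viability by CellTiter-Glo luminescence, normalized to controls.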

SMILES | cytotoxicity at 10 µM
O=C(CCCNC(=O)c1cnccn1)Nc1ncc[nH]1 | -41.9%
CC(=O)Nc1ccc2c(c1)CN(C(=O)c1ccco1)CC2 | 6.17%
O=C(CN1C(=O)CCC1=O)NCc1nn(C2CCCC2)c2c1CCCC2 | 1.97%
CCCS(=O)(=O)N1CC[C@H]2OCC[C@@]2(c2nnc(C)o2)C1 | 8.43%
COc1cc(C(=O)NCC2CC2)nc2c(C)cc(F)cc12 | 7.52%
Cc1ccc(C)c(Oc2cc(-n3nc(C)c(C#N)c3N)nc(C)n2)c1 | 69.5%
CCS(=O)(=O)N1CCCc2ccc(NC(=O)Cc3ccc(F)cc3)cc21 | 18.6%
CSCC(C)(O)CNC(=O)c1cc(Br)ccc1Cl (stereo unspecified) | -25.1%
CS(=O)(=O)N1Cc2ccccc2C2(CCN(C(=O)c3ccno3)CC2)C1 | 6.31%
CCOc1ccc(S(=O)(=O)N(C)Cc2cnn(CC)c2)cc1 | 11.6%
Cc1cc2nc(CN(C)c3ccc(Cl)cc3)cc(=O)n2o1 | -13%
Cc1nn(C)c2cn(C(C)C(=O)NCc3ccccn3)nc12 (stereo unspecified) | 11.1%
CCC(=O)N1CCCC(C(=O)c2cnn(-c3ccc(F)cc3)c2N)C1 (stereo unspecified) | 4.57%
COc1cccc([C@H]2CN(C(=O)c3ccccc3)[C@@H]3CCCN[C@H]23)c1 | -25.9%
CCCn1nccc1-c1cc(C2CCN(S(C)(=O)=O)CC2)ccn1 | -6.94%
CCS(=O)(=O)N1CCCC(Cc2cnccn2)C1 (stereo unspecified) | -10.3%
Cc1ccc(-c2cc(N)c(=O)n(CC(=O)NC3CCCCC3)n2)s1 | 2.98%
CS(=O)(=O)N1Cc2ccccc2CC2(CCN(Cc3ccccc3)C2)C1 (stereo unspecified) | 7.38%
N#Cc1cccc(OCCN2CCC(C(=O)N3CCOCC3)CC2)c1 | -42.3%
Cc1nc(-c2cccs2)ccc1C(=O)N1CCN(CC(C)O)CC1 (stereo unspecified) | -45.1%
CN(C)CCNc1ncccc1CNC(=O)Nc1cc(F)cc(F)c1 | 2.62%
CC(C)COc1cncc(NCCc2nnc3ccccn23)n1 | 7.55%
CCN1CCCC(NC(=O)c2ccc(C)[nH]c2=O)C1 (stereo unspecified) | 9.95%

SMILES | cytotoxicity at 10 µM
CN(c1nc(Cn2cnccc2=O)cs1)C1CC1 | -6.59%
CCCC(=O)NC1CCCN(c2cncc(Br)c2)C1 (stereo unspecified) | -38.5%
Cn1c(N)nnc1SCc1c(F)cccc1Br | -43.2%
CCC(CC)NC(=O)c1cccnc1-n1cccn1 | -13.9%
CN(C)c1ccc(CNC2(c3ccc(F)cc3)CCOCC2)cc1F | 0.937%
Cc1c(C(=O)NC2CCCOC2)nnn1-c1ccc(Cl)cc1F (stereo unspecified) | 8.55%
CC(=O)Nc1nc(CS(=O)(=O)Cc2ccccc2)cs1 | -3.39%
CCn1cc(NC(=O)C2CCN(Cc3nc(C)c(C)s3)CC2)cn1 | 6.37%
Cc1cnn(CC2CCCN2c2ncnc3sccc23)c1 (stereo unspecified) | 44.4%
CCC(C)C(=O)Nc1ccc2oc(=O)n(CCN(C)C)c2c1 (stereo unspecified) | -14.8%
C=C(C)CN1CCC(NC(=O)NCCc2ccc(N(C)C)cc2)CC1 | 2.2%
CC(CNC(=O)c1ccc(F)cc1I)N1CCCC1 (stereo unspecified) | 1.28%
Cc1cc(=O)n2ncnc2n1CC(O)COCc1ccccc1Cl (stereo unspecified) | 3.52%
Cc1cc(Cl)cc(C)c1CNC1CCN(CC(=O)N(C)C)CC1 | -1.51%
N#Cc1cccnc1NCc1ccc(S(=O)(=O)NCC2CCCO2)cc1 (stereo unspecified) | 5.98%
O=C(C1CCCN(Cc2cccnc2)C1)N1CCc2sccc2C1 (stereo unspecified) | 7.99%
Cc1cc(C)cc(C(=O)NCCCNc2ncccn2)c1 | 32.4%
Cc1nc(CNC(=O)NC2CCN(c3cccc(Cl)c3)C2)no1 (stereo unspecified) | 0.636%
Cc1cc(C(=O)NS(=O)(=O)Cc2ccon2)c(C)n1C(C)C | -2.17%
Cc1cc(C)c(CNc2nc3ccccc3cc2CO)c(=O)[nH]1 | 6.37%
COc1cc(F)cc(NC(=O)NCc2cccc(N(C)C)n2)c1 | 25%
COCC(C)NS(=O)(=O)c1ccc(Br)cn1 (stereo unspecified) | -6.74%
CC(C)Nc1nc(N2CCOCC2)nc2c1CN(Cc1ccoc1)CC2 | 1.52%

SMILES | cytotoxicity at 10 µM
CC(=O)N1CCC(n2ccc(-c3cnc(NCC(C)C)nc3)n2)CC1 | -9.13%
CC1(C)C(C(=O)NCCC2CN(Cc3c[nH]cn3)CCO2)C1(C)C (stereo unspecified) | -3.67%
CSCC(=O)N(C)Cc1noc(-c2ccccc2)n1 | -4.34%
c1cn(-c2ccc(N3CCC(NC4CC4)CC3)cc2)cn1 | 5.16%
CNS(=O)(=O)c1ccc(CN2CCCN(Cc3ccncc3)CC2)cc1 | 7.06%
Cc1nc(CN(C)Cc2nc(-c3sccc3C)oc2C)no1 | -0.205%
O=C1Nc2ccccc2NC12CCN(Cc1nnc(C3CC3)o1)CC2 | -7.03%
O=C1CC2(CCN(C(=O)c3cccc(Cl)c3)CC2)CN1 | -3.02%
Cc1nccn1-c1ccc(NC(=O)C2CCCN2CC2CC2)cc1 (stereo unspecified) | -14%
CCN(CC)C(=O)[C@@H]1C[C@H](N)CN1c1nnc(-c2ccccc2)s1 | -51.7%
O=C(NCc1ccc2[nH]c(=O)[nH]c2c1)c1ccc(CN2CCCC2)o1 | -0.987%
CCc1nc2c(NCC3COc4c(cccc4OC)C3)ncnc2o1 (stereo unspecified) | -0.164%
Cc1ncc2c(c1CNC(=O)C1(C)CCCO1)CCNC2 (stereo unspecified) | -45.6%
OCc1ccc(CN(CCCn2ccnc2)Cc2cccnc2)o1 | -6.75%
CC(O)c1cn(CC2CCN(C(=O)c3cccc(N(C)C)c3)CC2)nn1 (stereo unspecified) | -0.412%
COc1ccc2c(c1)C(C(=O)N(C)CCCc1cnn(C)c1)CC(=O)N2 (stereo unspecified) | -46.9%
COc1ccccc1C1CNC(=O)c2nc(-c3nccn3C)[nH]c2C1 (stereo unspecified) | 4.2%
Cc1cnc(C)c(-c2cccc(-c3ccn(CCN4CCCC4)n3)c2)n1 | -10.5%
CCCN1CCC(CC(=O)N(C)CC(=O)c2ccc(O)cc2)CC1 | 1.73%
O=C(C1CCC1)N1CCC(C2CCN(Cc3ccc(Cl)cc3)C2)CC1 (stereo unspecified) | -10.5%
Cc1cc(C(=O)N[C@H]2COC[C@@H]2N2CCOCC2)c2ccc(F)cc2n1 | -48.2%
Nc1ccc(CC2COc3ccccc3C2)cn1 (stereo unspecified) | 0.541%
CCOc1ccc(C(=O)CCC(=O)NCc2csc(N)n2)cc1C | 7.34%

SMILES | cytotoxicity at 10 µM
CC(C)CN1CC2(CCN(C(=O)c3nc4ncccn4n3)CC2)CC1=O | 0.345%
NC(=O)C1CCN(C(=O)c2cc(S(=O)(=O)N3CCCCC3)cs2)CC1 | -45.1%
Cc1ccc(C(=O)NCCN2CCOCC2)cc1N(C)S(C)(=O)=O | 15.1%
COc1ccc(-c2nc3c([nH]2)CCNC3C(=O)O)c2ccccc12 (stereo unspecified) | 8.63%
c1ccc2oc(CN3CCCCC3Cn3cncn3)nc2c1 (stereo unspecified) | -13.9%
CCc1nccn1C1CCCN(C(=O)c2cnn3cccnc23)C1 (stereo unspecified) | -18.2%
O=C(COc1ccc(Cl)cc1)N1CCOCC1c1ncon1 (stereo unspecified) | -21%
Cc1cc(NC(=O)CN2CCOC(Cn3nc(C)cc3C)C2)n(C)n1 (stereo unspecified) | -7.91%
CC(C)CNC(=O)CN1C=Nc2ccccc2S1(=O)=O | -2.09%
CC(NC(=O)CSCC#N)c1ccccc1 (stereo unspecified) | -5.9%
c1ccc2oc(N3CCCCC3Cn3cncn3)nc2c1 (stereo unspecified) | -7.59%
CC(C)c1nc(C2CCCN(C(=O)CCn3ccnc3)C2)no1 (stereo unspecified) | -10.8%
CC(C(=O)Nc1ccc(N2CCCC2)nc1)n1cncn1 (stereo unspecified) | -6.19%
Cc1ccccc1-c1noc(CN2CCn3c(nnc3C3CC3)C2)n1 | -7.64%
O=C(Nc1cnn(CCN2CCOCC2)c1)c1ccccc1O | -3.38%
Cc1ccc(Cc2cnc(NC(=O)C3CNC(=O)N3)s2)cc1F (stereo unspecified) | 1.11%
Cc1cc(NC(=O)CCN2CCCC2Cn2cncn2)no1 (stereo unspecified) | 4.26%
CC(=O)N1CCN(C(=O)c2cnn(-c3ccccc3Cl)c2)CC1 | -8.72%
Cc1ccccc1CCNC(=O)C1CC(=O)N(CC(F)(F)F)C1 (stereo unspecified) | -6.17%
Cc1cnn(CC2CCN(CC(O)COc3ccc(F)cc3)CC2)c1 (stereo unspecified) | -10.9%
COCC1CN(CC2CC2)Cc2nn(C)cc21 (stereo unspecified) | 0.281%
Cc1cc(C(=O)N2CCCC3(COCCN(CCN(C)C)C3)C2)no1 (stereo unspecified) | 3.22%
COc1ccc(C[C@H]2CN(c3cc(OC)ncn3)CC[C@@H]2OC)cc1 | 50%

SMILES | cytotoxicity at 10 µM
O=C(c1ccncc1F)N1Cc2nc(COCC3CC3)oc2C1 | -99.9%
O=S(=O)(c1cccnc1)N1C[C@@H]2COC[C@]2(CN2CCOCC2)C1 | 5.86%
CN(Cc1ccncc1)C1CC2(CCN(c3ncc(F)cn3)CC2)C1 | 52.4%
Cn1cccc1C(=O)N1CC[C@H]2[C@H]1CCN2CC1CC1 | -3.86%
CCCN1CCc2c(C(=O)N(C)Cc3ccccn3)nn(C)c2C1 | -1.92%
Cc1ccc2c(c1)C1(CCNCC1)CC2NCCO (stereo unspecified) | -105%
CCC(=O)Nc1ccc2c(c1)C1(CCOCC1)CN2CCOC | -99%
Cc1ccc(N2CC[C@@H]3[C@@H]2CCN3C(=O)Cc2ccsc2)nn1 | -93.9%
CCOc1c(Br)cc(CNCCc2nnc3n2CCCCC3)cc1OC | -59.6%
COc1c(CNCc2ccc(C(=O)N(C)C)cc2)c(C)nn1C | 1.64%
COc1cc(N2CCC3(CCN(Cc4csc(C)n4)C3)CC2)ncn1 | -118%
Cc1ccc(C(=O)N2CCC3(CC2)CC(N2CCOCC2)C3)cc1 | 1.93%
O=C1CC[C@H]2[C@H](CCN2c2ncccn2)N1c1ccccc1 | 5.77%
COc1ncccc1CNC1CCc2c(ccc(=O)n2CC2CC2)C1 (stereo unspecified) | -110%
Cc1nc(COC[C@@H]2CC[C@H]3NCC[C@H]3O2)cs1 | -3.15%
C1CC(N2C[C@@H]3COC[C@]3(COCC3CCOCC3)C2)C1 | -111%
CN(Cc1ccco1)[C@@H]1CN(Cc2cccnc2)[C@@H]2CCCO[C@H]12 | -79.8%
CCC=C(C)C(=O)NCc1ccnc(OC2CCOCC2)c1 | 5.48%
C=c1ccoc1=C1NN=C(CNC2CCCN(c3cccnn3)C2)O1 (stereo unspecified) | -9.48%
